# “And” between values parts separate entries of the source, which are not always exact repeats. Equal values may be shown once. Read-outs that look alike come from different tables or passages of the source.
# Assays:
# [1] = In vitro cytotoxicity with L-6 cells; type: cell-based; details: rat, L-6 cells (rat skeletal myoblasts)
# [2] = tested on: Plasmodium berghei NK 65 strain; assay: Mean Survival Time; type: in vivo, Plasmodium berghei in Swiss albino mice
# How it was run: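 Peters' 4-day suppressive design: male and female Swiss albino mice (14–31 g) were inoculated with P. berghei NK 65 and randomised into five groups. Test compound in vehicle (100, 200 or 400 mg/kg) was given orally once daily on days 0–4, first dose 2 h after inoculation. Chloroquine at 100 mg/kg was the positive control and vehicle alone the negative control. Mortality was recorded for 30 days from inoculation.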
# [3] = tested on: P. falciparum NF54 strain; assay: In vitro antiplasmodial screening, 3H-hypoxanthine incorporation assay; type: cell-based, Plasmodium falciparum; details: for Selectivity Index: L6 IC50 / Pf IC50
# How it was run: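 P. falciparum NF54 erythrocytic stages were grown in human A+ red cells (2.5% haematocrit, 0.3% parasitaemia) in hypoxanthine-free RPMI 1640 with HEPES, NaHCO₃, neomycin and Albumax. Test compound was stocked in DMSO at 10 mg/ml and diluted in medium to […]. Plates ran 48 h at 37 °C under 4% CO₂/3% O₂/93% N₂, then 0.5 µCi ³H-hypoxanthine was added for 24 h. Cells were harvested for scintillation counting. IC50 came from sigmoidal curves by linear regression, with chloroquine as standard.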
# [4] = tested on: Plasmodium berghei NK 65 strain; assay: Peter's four-day suppressive test; type: in vivo, Plasmodium berghei in Swiss albino mice; details: for % Parasitemia: mean ± SEM
# In vivo acute toxicity = assay: In vivo acute toxicity; set-up: species or system Swiss albino mice
# How it was run: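 Male and female Swiss albino mice, 6–8 weeks old, were dosed per OECD guidance. Each group got one oral dose of test compound (100, 200, 400, 2000 or 5000 mg/kg) in 10% DMSO/10% Tween 80/80% water; a vehicle group served as control. Intoxication signs and mortality were watched for the first 30 min, then over 14 d. Mice were weighed on the first and final day (final day 14 d for the three lower doses, 7 d for the two higher). LD50 was the geometric mean of the least lethal dose and the highest non-lethal dose (Lorke). Kidney and liver were examined by histology, with paired t-test statistics.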
# [5] = tested on: P. falciparum NF 54 strain; details: ref Miglianico et al., 2023; cited from earlier work
# [6] = 100 mg/kg oral daily Days 0-4, monitored 30 days, (+) = animals survived
# [7] = Plasmodium falciparum, NF54, read-out: Antiplasmodial (Pf) IC50, NF54 strain, erythrocytic stages
# [8] = 100 mg/kg oral daily Days 0-4, Day 4 blood
# [9] = read-out: Antiplasmodial (Pf) IC50, NF54 strain, erythrocytic stages
structure (smiles),measurement,setting,value
"CCN(CC)CCCC(C)Nc1ccnc2cc(Cl)ccc12 (stereo not shown) [Chloroquine, chloroquine, reference compound]",IC50 at 72 h,[1],66.1 µM
same,MST,[2]; [6],30 (+) days
same,Selectivity Index,[3],33069.00
same,IC50,[3]; [7],2 nM
same,% Suppression ± SEM,[4]; 100 mg/kg oral daily Days 0-4,81.71 ± 1.82%
same,% Parasitemia,[4]; [8],2.4 ± 0.08%
same,% Suppression ± SEM,"[4]; 100 mg/kg oral daily Days 0-4, listed as standard drug",81.71%
"N=C(NO)c1ccc(C(=O)NO)cc1 [Compound 1c, N-Hydroxy-4-(N-hydroxycarbamimidoyl)benzamide]",IC50 at 72 h,[1],11 µM
same,Selectivity Index,[3],27.04
same,IC50,[3]; [7],405 nM
"Cl.N=C(N)c1ccc(C(=O)NO)cc1 [Compound 1d, 4-Carbamimidoyl-N-hydroxybenzamide Hydrochloride]",IC50 at 72 h,[1],19.6 µM
same,Selectivity Index,[3],98.72
same,IC50,[3]; [7],< 200 nM
same,IC50,[3]; [9],199 nM
"N=C(NO)c1ccc(NC(=S)NOCc2ccccc2)cc1 [Compound 2b, 4-(3-(Benzyloxy)thioureido)-N-hydroxybenzimidamide]",IC50 at 72 h,[1],18.2 µM
same,Selectivity Index,[3],7.59
same,IC50,[3]; [7],2400 nM
"Nc1ccc(C(=O)NO)cc1 [Compound 3b, 4-Aminobenzenecarbohydroxamic acid]",IC50 at 72 h,[1],6.6 µM
same,Mortality D0,"In vivo acute toxicity; 100 mg/kg bdw oral, 4 mice",0
same,Mortality D1,"In vivo acute toxicity; 100 mg/kg bdw oral, 4 mice",0
same,Mortality D5,"In vivo acute toxicity; 100 mg/kg bdw oral, 4 mice",1
same,Mortality D7,"In vivo acute toxicity; 100 mg/kg bdw oral, 4 mice",0
same,Mortality D14,"In vivo acute toxicity; 100 mg/kg bdw oral, 4 mice",0
same,Liver histology,"In vivo acute toxicity; 100 mg/kg, 200 mg/kg and 400 mg/kg, mice",mild to moderate vacuolar degeneration of hepatocytes
same,Kidney histology,"In vivo acute toxicity; 100 mg/kg, mice",Kidney tubular degeneration
same,% Mortality,"In vivo acute toxicity; 200 mg/kg bdw oral, 4 mice",0%
same,Mortality D0,"In vivo acute toxicity; 200 mg/kg bdw oral, 4 mice",0
same,Mortality D1,"In vivo acute toxicity; 200 mg/kg bdw oral, 4 mice",0
same,Mortality D5,"In vivo acute toxicity; 200 mg/kg bdw oral, 4 mice",0
same,Mortality D7,"In vivo acute toxicity; 200 mg/kg bdw oral, 4 mice",0
same,Mortality D14,"In vivo acute toxicity; 200 mg/kg bdw oral, 4 mice",0
same,Mortality D0,"In vivo acute toxicity; 400 mg/kg bdw oral, 4 mice",0
same,Mortality D1,"In vivo acute toxicity; 400 mg/kg bdw oral, 4 mice",1
same,Mortality D5,"In vivo acute toxicity; 400 mg/kg bdw oral, 4 mice",0
same,Mortality D7,"In vivo acute toxicity; 400 mg/kg bdw oral, 4 mice",0
same,Mortality D14,"In vivo acute toxicity; 400 mg/kg bdw oral, 4 mice",0
same,Kidney histology,"In vivo acute toxicity; 400 mg/kg, mice",Severe congestion and edema
same,% Mortality,"In vivo acute toxicity; 2,000 mg/kg bdw oral, 4 mice",0%
same,Mortality D0,"In vivo acute toxicity; 2,000 mg/kg bdw oral, 4 mice",0
same,Mortality D1,"In vivo acute toxicity; 2,000 mg/kg bdw oral, 4 mice",0
same,Mortality D5,"In vivo acute toxicity; 2,000 mg/kg bdw oral, 4 mice",0
same,Mortality D7,"In vivo acute toxicity; 2,000 mg/kg bdw oral, 4 mice",0
same,Mortality D14,"In vivo acute toxicity; 2,000 mg/kg bdw oral, 4 mice",0
same,Kidney histology,"In vivo acute toxicity; 2000 mg/kg, mice",no lesions
same,% Mortality,"In vivo acute toxicity; 5,000 mg/kg bdw oral, 1 mouse",0%
same,Mortality D0,"In vivo acute toxicity; 5,000 mg/kg bdw oral, 1 mouse",0
same,Mortality D1,"In vivo acute toxicity; 5,000 mg/kg bdw oral, 1 mouse",0
same,Mortality D5,"In vivo acute toxicity; 5,000 mg/kg bdw oral, 1 mouse",0
same,Mortality D7,"In vivo acute toxicity; 5,000 mg/kg bdw oral, 1 mouse",0
same,Mortality D14,"In vivo acute toxicity; 5,000 mg/kg bdw oral, 1 mouse",0
same,Toxicity at the highest concentration limit,"In vivo acute toxicity; 5000 mg/kg, single oral dose, mice",no toxicity
same,Body weight change,"In vivo acute toxicity; with increase in concentration of compound, acute toxicity study, mice",gained additional weight
same,MST,[2]; [6],24 days
same,MST,"[2]; 200 mg/kg oral daily Days 0-4, monitored 30 days",29.5 days
same,MST,"[2]; 400 mg/kg oral daily Days 0-4, monitored 30 days, (+) = animals survived",30 (+) days
same,Selectivity Index,[3],44.92
same,IC50,[3]; [7],< 200 nM
same,IC50,[3]; [9],147 nM
same,% Suppression ± SEM,[4]; 100 mg/kg oral daily Days 0-4,51.99 ± 10.38%
same,% Parasitemia,[4]; [8],6.25 ± 0.95%
same,% Suppression ± SEM,[4]; 200 mg/kg oral daily Days 0-4,78.55 ± 13.35%
same,% Parasitemia,"[4]; 200 mg/kg oral daily Days 0-4, Day 4 blood",2.95 ± 1.95%
same,% Suppression ± SEM,[4]; 400 mg/kg oral daily Days 0-4,80.53% and 80.53 ± 3.26%
same,% Parasitemia,"[4]; 400 mg/kg oral daily Days 0-4, Day 4 blood",2.6 ± 0.6%
"COc1cc([C@@H]2c3cc4c(cc3[C@H](O)[C@H]3COC(=O)[C@H]23)OCO4)cc(OC)c1OC [Podophyllotoxin, reference compound]",IC50 at 72 h,[1],0.002 µM
CCc1nc(N)nc(N)c1-c1ccc(Cl)cc1 [Pyrimethamine],IC50,[5],17 nM
CC1(C)N=C(N)N=C(N)N1c1ccc(Cl)cc1 [cycloguanil],IC50,[5],4.5 nM
